# In the library only some 1.5% were active in any assay of this set; here they are far more common.
# bovine MsrA act: bovine methionine sulfoxide reductase A activation; purified bovine MsrA, absorbance read-out; activation, % at 10.6 µM; AID 602163; 360,000 tested, 0.3% active; in the data active = activation above about 7.5%;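 also: 0% = vehicle and 100% = reference activator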
# proCasp3 act: activates human procaspase-3 | P42574 | recombinant procaspase-3 D3A, Ac-DEVD-pNA absorbance 405 nm | activation, % at 8.5 µM | 330,000 tested, 0.11% active | AID 463141;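 active = activation above the mean of all tested compounds plus 3 SD, cut at about 21% in these data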;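 also: 0% = DMSO alone and 100% = DMSO wells spiked with extra 5 µM PC-3 D3A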
# Target sequence (P42574 whole entry D9A/D28A/D175A): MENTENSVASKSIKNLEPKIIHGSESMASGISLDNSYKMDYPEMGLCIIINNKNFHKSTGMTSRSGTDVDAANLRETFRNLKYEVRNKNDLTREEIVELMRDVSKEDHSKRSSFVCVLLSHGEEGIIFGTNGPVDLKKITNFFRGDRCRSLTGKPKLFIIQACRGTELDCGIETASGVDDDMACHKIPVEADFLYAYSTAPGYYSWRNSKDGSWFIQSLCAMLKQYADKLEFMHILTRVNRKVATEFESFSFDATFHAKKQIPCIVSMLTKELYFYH
#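 Test system: Procaspase-3 D3A mutant; medium: Zinc-free HEPES/NaCl buffer with 0.01% Triton X-100 at pH 7.4; reagent: DEVD-pNA substrate; doses: one concentration, 8.5 µM nominal, 0.8% DMSO; times: 1 h preincubation plus 2 h reaction at 25 °C; signal: Epi-absorbance at 405 nm of released p-nitroaniline, 0 and 120 min; replicates: singlicate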
# TbMetRS inhib: Trypanosoma brucei MetRS inhibition | purified T. brucei MetRS, ATP depletion, Kinase-Glo luminescence | inhibition, % at 11.9 µM | 360,000 tested, 0.4% active | AID 624268;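 active = inhibition above a per-plate cutoff of the control wells' mean inhibition plus 3 SD, cut at about 5.5% in these data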;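 also: 0% = DMSO wells median and 100% = median of wells with control inhibitor compound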
#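 Dosing: 11.9 µM compound single dose, 0.9% DMSO; Assay system: purified T. brucei MetRS enzyme; Measured by: Kinase-Glo luciferase luminescence reporting remaining unconsumed ATP; Schedule: 15 min plus 2 h at 25 °C.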
# MsrA inh: bovine MsrA inhibition; 360,000 tested, 0.75% active; inhibition, % at 15.5 µM; purified bovine MsrA, absorbance read-out; in the data active = inhibition above about 4.5%;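 also: 0% = vehicle wells with enzyme and 100% = reference inhibitor wells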
# proCasp7 act: activates human procaspase-7, counter-screen for procaspase-3 activators. 330,000 tested, 0.093% active. AID 463210. activation, % at 8.5 µM. recombinant procaspase-7, Ac-DEVD-pNA absorbance 405 nm; D23A/D198A/D206A triple mutant, cannot self-cleave; scale: DMSO 0, 5 µM enzyme 100. P55210;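 active = percent activation above the screen-wide mean plus 3 SD, cut at about 25% in these data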
#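 Test system: Procaspase-7 triple mutant (PC-7 D3A). Also added: Ac-DEVD-pNA substrate, 400 µM as added. Schedule: 1 h enzyme–compound preincubation and 2 h substrate reaction, both 25 °C. Signal: p-Nitroaniline absorbance at 405 nm, read at 0 and 120 min. Control set: low DMSO alone, high DMSO plus 5 µM PC-7.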
# TbMetRS confirm: confirmation of Trypanosoma brucei MetRS inhibitors | shares compounds with TbMetRS inhib | T. brucei MetRS enzyme, luminescence (ATP depletion) | inhibition, % at 11.9 µM | 1,400 tested, 93% active; in the data active = inhibition above about 7%
# Jurkat tox: kills Jurkat cells in T. brucei MetRS counterscreen; shares compounds with TbMetRS inhib; Jurkat cells viability, ATP luminescence; inhibition, % at 8.3 µM; 1,400 tested, 12% active; AID 624413; in the data active = inhibition above about 15%;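 also: 0% = vehicle and 100% = reference inhibitor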
# TbMetRS FP orth: orthogonal test for Trypanosoma brucei MetRS inhibitors. shares compounds with TbMetRS inhib. purified T. brucei MetRS, fluorescence polarization. inhibition, % at 11.9 µM. 1,400 tested, 44% active. AID 651607; in the data active = inhibition above about 17%;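 also: 0% = vehicle wells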
# The depositor's hits bear a star; . = not tested or not shown.
SMILES,bovine MsrA act,proCasp3 act,TbMetRS inhib,MsrA inh,proCasp7 act,TbMetRS confirm,Jurkat tox,TbMetRS FP orth
O=C(Nc1ccc(O)cc1)/C(=C\C=C\c1ccccc1)NC(=O)c1ccccc1,-7.0,-3.1,-0.9,1.4,-1.8,.,.,.
O=S(=O)(c1cc(Cl)ccc1Br)N1CCCCC1,-2.7,6.7,0.0,-0.8,-2.2,.,.,.
COc1cccc(CC(=O)OCC(=O)c2cc(OC)ccc2OC)c1,-3.9,8.0,-0.3,1.2,-1.8,.,.,.
CC(OC(=O)CNC(=O)c1ccc(Cl)c([N+](=O)[O-])c1)C(=O)NC1CCCCC1C (centres undefined),-3.0,.,7.2*,-0.5,.,26.1*,-1.2,12.8
COC(=O)C1=C(C)N(Cc2ccc(C(F)(F)F)cc2)C(=NCc2ccc(OC)cc2)NC1c1ccccc1C(F)(F)F (centres undefined),.,.,.,-2.2,.,.,.,.
O=C(CSc1nnc2ccc(-c3ccc(Br)cc3)nn12)NCC1CCCO1 (centres undefined),-1.3,0.5,8.0*,1.1,6.6,32.8*,0.9,12.2
CSCC[C@H](NC(=O)c1ccc(Cl)c([N+](=O)[O-])c1)c1nc2ccccc2[nH]1,-3.5,2.2,56.2*,0.0,3.1,73.0*,8.7,42.6*
C[C@H](O)[C@@H]1C(=O)N2CCc3c([nH]c4c(-c5ccccc5)cccc34)[C@@H]2C[C@@H]1N(C)C(=O)c1ccccc1F,.,.,.,1.2,.,.,.,.
Cc1ccc(C2=NN(S(C)(=O)=O)C(c3ccc4c(c3)OCO4)C2)cc1 (centres undefined),-0.3,0.3,-0.8,0.7,-4.5,.,.,.
Cc1cccc(N2CC(C(=O)NCc3ccco3)CC2=O)c1C (centres undefined),-2.9,-7.0,-0.4,-0.5,-13.6,.,.,.
Cc1[nH]c2ccccc2c1C(=O)C(=O)N1CCN(C(=O)c2ccco2)CC1,-3.6,5.8,6.4*,0.0,7.8,10.6*,8.8,1.7
O=C(Cn1cnc(S(=O)(=O)N2CCCC2)c1)Nc1cccc(Br)c1,-2.8,-1.6,14.4*,0.6,0.0,36.2*,1.0,15.2
O=C(C1=C[C@@H](c2csc3ccccc23)C[C@@H](OCCCCO)O1)N1CCN(Cc2ccc3c(c2)OCO3)CC1,-2.0,1.9,11.5*,0.7,-6.1,48.3*,0.8,27.4*
C[C@H](CO)N1C[C@H](C)[C@@H](CN(C)C(=O)Nc2ccc3c(c2)OCCO3)OCc2cn(nn2)CCCC1=O,.,.,.,0.4,.,.,.,.
Cc1nnc(N/N=C/c2c(Cl)cccc2Cl)n1N,5.7,0.6,0.8,-0.2,-7.5,.,.,.
O=C(COc1ccc([N+](=O)[O-])cc1)NCCc1nc2ccccc2[nH]1,-2.5,-2.2,6.9*,1.8,11.6,12.3*,4.8,10.8
CCCCCCC12C(=Cc3cc4c(cc31)OCCO4)c1cc(OC)c(OC)cc1C(CC(=O)NCc1ccccc1)N2C(=O)OC (centres undefined),.,.,.,0.5,.,.,.,.
COc1ccc(OC)c(-n2c(SC)nnc2-c2c[nH]c3ccccc23)c1,-1.6,4.8,9.7*,0.1,-13.6,24.7*,2.1,11.3
O=C(Cc1nc2ccccc2[nH]1)c1ccc([N+](=O)[O-])cc1,-1.3,-4.3,8.0*,-0.2,-7.2,5.8*,10.4,7.4
OC(c1ccc(Cl)c(Cl)c1)c1ncc(-c2ccc(Cl)cc2)[nH]1 (centres undefined),-2.4,.,51.4*,-0.4,.,86.0*,-2.1,66.1*
CS(=O)(=O)c1cccc(OCCCN2CCC(C(O)(c3ccccc3)c3ccccc3)CC2)c1,.,.,.,-0.6,.,.,.,.
O=C1COc2ccc(C(=O)CSc3nnc(NCc4ccccc4)s3)cc2N1,-2.3,-5.8,8.7*,-1.4,-2.7,13.1*,1.7,14.3
COC(=O)C1=C(C)N(Cc2ccccc2C(F)(F)F)C(=NCc2ccc(OC)cc2)NC1CCc1ccccc1 (centres undefined),.,.,.,-1.1,.,.,.,.
COC(=O)[C@]12C[C@H](CC(=O)N3CCC(c4ccccc4)CC3)C(=O)N(Cc3ccc4c(c3)OCO4)C1=C[C@H](C(C)(C)C)O[C@@H]2C,.,.,.,0.5,.,.,.,.
CN(C)CCCNC(=S)Nc1ccc(-c2ccccc2)cc1,-1.7,2.0,-0.4,0.3,1.2,.,.,.
C=CCCC1CN(Cc2ccc(OC)cc2)S(=O)(=O)c2c(Oc3ccc(C(C)C)cc3)cccc2O1 (centres undefined),.,.,.,1.2,.,.,.,.

# Screening data as filed in PubChem.
